Measurements reported in ChEMBL document CHEMBL1133762, “Aureobasidins: structure-activity relationships for the inhibition of the human MDR1 P-glycoprotein ABC-transporter” (J Med Chem, 2000).
Converted amounts (≈) assume the structure as drawn. Square brackets hold non-standard residues; d marks the D form. Peptide text beside a SMILES is read from it. Hmp(2R,3S) = CC[C@H](C)[C@@H](O)C(=O)O; NMeVal(β-OH) = CN[C@H](C(=O)O)C(C)(C)O; NMeF = CN[C@@H](Cc1ccccc1)C(=O)O; NMeV = CN[C@H](C(=O)O)C(C)C

What was measured:
[1] = target: T1, ATP-dependent translocase ABCB1 (Homo sapiens, UniProt P08183); experiment: (§1) Human MDR1 Pgp inhibitory activity by using standard calcein-AM efflux method with the human leukemia CEM cells.; type: cell-based, CCRF-CEM
T1 sequence (P08183 whole entry): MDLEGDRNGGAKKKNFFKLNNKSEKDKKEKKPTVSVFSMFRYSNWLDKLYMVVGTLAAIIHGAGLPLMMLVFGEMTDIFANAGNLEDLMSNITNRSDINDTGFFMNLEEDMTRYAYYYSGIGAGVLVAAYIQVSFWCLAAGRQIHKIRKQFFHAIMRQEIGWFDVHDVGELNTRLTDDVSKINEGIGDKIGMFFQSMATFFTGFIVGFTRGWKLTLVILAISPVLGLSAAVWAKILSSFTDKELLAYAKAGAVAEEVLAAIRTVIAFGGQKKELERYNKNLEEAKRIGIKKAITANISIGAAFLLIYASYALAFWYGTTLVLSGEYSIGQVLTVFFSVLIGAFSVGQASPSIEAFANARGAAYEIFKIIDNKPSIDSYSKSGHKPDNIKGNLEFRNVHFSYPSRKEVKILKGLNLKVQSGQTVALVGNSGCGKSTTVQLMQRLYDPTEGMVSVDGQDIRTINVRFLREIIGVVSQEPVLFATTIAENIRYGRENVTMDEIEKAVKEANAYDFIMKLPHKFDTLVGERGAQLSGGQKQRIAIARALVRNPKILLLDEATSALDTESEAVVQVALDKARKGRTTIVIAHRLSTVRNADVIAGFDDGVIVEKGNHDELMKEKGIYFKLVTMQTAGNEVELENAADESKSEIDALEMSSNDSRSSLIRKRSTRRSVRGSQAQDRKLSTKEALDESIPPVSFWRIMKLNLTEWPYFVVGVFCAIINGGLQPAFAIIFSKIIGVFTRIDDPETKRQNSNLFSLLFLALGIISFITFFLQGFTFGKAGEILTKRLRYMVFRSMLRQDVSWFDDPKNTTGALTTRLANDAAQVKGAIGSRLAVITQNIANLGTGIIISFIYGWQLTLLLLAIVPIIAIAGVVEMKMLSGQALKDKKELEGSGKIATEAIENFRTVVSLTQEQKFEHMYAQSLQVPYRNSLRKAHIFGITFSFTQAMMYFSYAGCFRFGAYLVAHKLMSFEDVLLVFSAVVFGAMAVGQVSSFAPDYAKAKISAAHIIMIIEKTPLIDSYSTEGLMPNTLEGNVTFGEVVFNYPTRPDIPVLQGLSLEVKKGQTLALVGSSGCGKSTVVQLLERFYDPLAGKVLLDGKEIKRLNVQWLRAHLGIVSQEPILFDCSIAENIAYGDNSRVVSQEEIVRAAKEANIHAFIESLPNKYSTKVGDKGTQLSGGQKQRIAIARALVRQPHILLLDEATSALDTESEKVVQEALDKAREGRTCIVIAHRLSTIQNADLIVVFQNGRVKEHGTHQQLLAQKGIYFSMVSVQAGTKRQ

[2] = target: P-glycoprotein (ABCB1, MDR1) (Homo sapiens, UniProt P08183); experiment: as §1; type: cell-based, CCRF-CEM; conditions: probe calcein-AM
P-glycoprotein (ABCB1, MDR1), sequence (P08183 whole entry): as above

[3] = test system: Saccharomyces cerevisiae; experiment: Minimum growth-inhibitory concentration against Saccharomyces cerevisiae ATCC 9763 by agar dilution method by the suspension of a fungi containing ~5 x 10e (7) cells/mL.; type: functional
Outline: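 Agar dilution on Sabouraud–dextrose agar plates with graded compound concentrations. A loopful of yeast suspension (about 5 × 10⁷ cells/mL) was streaked on the surface. Plates were incubated at 30 °C for 3 days. MIC is the lowest concentration with no detectable growth.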

[4] = target: T1, ATP-dependent translocase ABCB1; experiment: Direct comparison of the antifungal activities with the relative Pgp-inhibitory potencies, calculated by comparing ug/mL IC50(or IC20).; type: functional
[5] = test system: Saccharomyces cerevisiae; experiment: Relative antifungal activity (against Saccharomyces cerevisiae) compared to AbA
[6] = Antifungal activity was determined by its potency compared with that of AbA. Value is determined as ratio of AbA to the analogue.; type: functional
Outline: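 Agar dilution MIC against S. cerevisiae ATCC 9763 on Sabouraud–dextrose agar plates containing graded compound concentrations. A loopful of about 5 × 10⁷ cells/mL suspension was streaked on the surface, and plates were incubated at 30 °C for 3 days. MIC was the lowest concentration with no detectable growth. The value is the AbA/analogue activity ratio.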

[7] = target: T1, ATP-dependent translocase ABCB1

MIC [3] [µg/mL] | Pgp AbA/analogue ratio [4] | Compound | IC50 [1] [nM] | IC20 [2] [nM] | antifungal AbA/analogue ratio [5] | AbA/analogue ratio [6] | IC50 ([2]; human, human leukemia CEM cells) [nM] | IC50 [7] [nM]
25 (≈ 24 µM) | 0.4 | CC[C@H](C)[C@@H]1NC(=O)[C@@H]2CCCN2C(=O)[C@@H](C)N(C)C(=O)[C@H](Cc2ccc(O)cc2)NC(=O)[C@H](C(C)C)N(C)C(=O)[C@@H]([C@@H](C)CC)OC(=O)[C@H](C(C)(C)O)N(C)C(=O)[C@H](CC(C)C)NC(=O)[C@H](C(C)C)N(C)C1=O | 5770 | 2120 | – | – | – | –
> 25 | < 0.1 | CC[C@H](C)[C@@H]1NC(=O)[C@@H]2CCCN2C(=O)[C@@H](C)N(C)C(=O)[C@H](CO)NC(=O)[C@H](C(C)C)N(C)C(=O)[C@@H]([C@@H](C)CC)OC(=O)[C@H](C(C)(C)O)N(C)C(=O)[C@H](CC(C)C)NC(=O)[C@H](C(C)C)N(C)C1=O | > 31000 | > 31000 | < 0.016 | – | – | –
– | – | CC[C@H](C)[C@@H]1NC(=O)[C@@H]2CCCN2C(=O)[C@H](Cc2ccccc2)N(C)C(=O)[C@H](Cc2ccccc2)NC(=O)[C@H](C(C)C)N(C)C(=O)[C@@H]([C@@H](C)CC)OC(=O)C(C(C)(C)O)N(C)C(=O)[C@H](CC(C)C)NC(=O)[C@H](C(C)C)N(C)C1=O (some centres undefined) | 360 | 100 | – | – | – | –
– | – | CC[C@@H](C)[C@@H]1NC(=O)[C@@H]2CCCN2C(=O)[C@H](Cc2ccccc2)N(C)C(=O)[C@H](Cc2ccccc2)NC(=O)[C@H](C(C)C)N(C)C(=O)[C@@H]([C@@H](C)CC)OC(=O)CN(C)C(=O)[C@H](CC(C)C)NC(=O)[C@H](C(C)C)N(C)C1=O | – | – | – | <0.016 | – | –
1.6 (≈ 1.41 µM) | 1 | CC[C@H](C)[C@@H]1NC(=O)[C@@H]2CCCN2C(=O)[C@@H](C)N(C)C(=O)[C@H](Cc2ccc(OCC3CCCCC3)cc2)NC(=O)[C@H](C(C)C)N(C)C(=O)[C@@H]([C@@H](C)CC)OC(=O)[C@H](C(C)(C)O)N(C)C(=O)[C@H](CC(C)C)NC(=O)[C@H](C(C)C)N(C)C1=O | 2110 | 640 | 0.25 | – | – | –
0.4 (≈ 0.368 µM) | 1.8 | CC[C@H](C)[C@H]1OC(=O)[C@H](C(C)(C)O)N(C)C(=O)[C@H](CC(C)C)NC(=O)[C@H](C(C)C)N(C)C(=O)[C@H](C(C)C)NC(=O)[C@@H]2CCCN2C(=O)[C@H](Cc2ccccc2)N(C)C(=O)[C@H](Cc2ccccc2)NC(=O)[C@H](C(C)C)N(C)C1=O (cyclo(F[NMeF]PV[NMeV]L[NMeVal(β-OH)][Hmp(2R,3S)][NMeV])) | 1290 | 410 | – | – | – | –
– | – | CC[C@@H](C)[C@@H]1NC(=O)[C@@H]2CCCN2C(=O)[C@H](Cc2ccccc2)N(C)C(=O)[C@H](Cc2ccccc2)NC(=O)[C@H](C(C)C)N(C)C(=O)[C@@H]([C@H](C)CC)OC(=O)[C@H](C(C)(C)O)N(C)C(=O)[C@H](CC(C)C)NC(=O)[C@H](C(C)C)N(C)C1=O [AUREOBASIDIN A] | – | – | – | – | – | 2270

Compound | MIC [3] [µg/mL] | Pgp AbA/analogue ratio [4] | IC50 [1] [nM] | IC20 [2] [nM] | antifungal AbA/analogue ratio [5] | AbA/analogue ratio [6] | IC50 ([2]; human, human leukemia CEM cells) [nM] | IC50 [7] [nM]
CC[C@@H](C)[C@@H]1NC(=O)[C@@H]2CCCN2C(=O)[C@H](Cc2ccccc2)N(C)C(=O)[C@H](Cc2ccccc2)NC(=O)[C@H](C(C)C)N(C)C(=O)[C@@H](C(C)C)OC(=O)[C@H](C(C)(C)O)N(C)C(=O)[C@H](CC(C)C)NC(=O)[C@H](C(C)C)N(C)C1=O | – | 2.1 | 1100 | 340 | 1 | – | – | –
CC[C@H](C)[C@@H]1NC(=O)[C@@H]2CCCN2C(=O)[C@@H](Cc2ccccc2)N(C)C(=O)[C@H](Cc2ccccc2)NC(=O)[C@H](C(C)C)N(C)C(=O)[C@@H]([C@@H](C)CC)OC(=O)[C@H](C(C)(C)O)N(C)C(=O)[C@H](CC(C)C)NC(=O)[C@H](C(C)C)N(C)C1=O | 0.2 (≈ 0.182 µM) | – | 2730 | 910 | – | – | – | –
CC[C@H](C)[C@@H]1NC(=O)[C@@H]2CCCN2C(=O)[C@H](Cc2ccccc2)N(C)C(=O)[C@H](Cc2ccccc2)NC(=O)[C@H](C(C)C)N(C)C(=O)[C@@H]([C@@H](C)CC)OC(=O)[C@H](C(C)(C)O)N(C)C(=O)[C@H](CC(C)C)NC(=O)[C@@H](C(C)C)N(C)C1=O | > 25 | – | > 2730 | 1800 | – | – | – | –
CC[C@H](C)[C@@H]1NC(=O)[C@H]2CCCN2C(=O)[C@H](Cc2ccccc2)N(C)C(=O)[C@H](Cc2ccccc2)NC(=O)[C@H](C(C)C)N(C)C(=O)[C@@H]([C@@H](C)CC)OC(=O)[C@H](C(C)(C)O)N(C)C(=O)[C@H](CC(C)C)NC(=O)[C@H](C(C)C)N(C)C1=O | 1.6 (≈ 1.45 µM) | – | > 2700 | 1360 | – | – | – | –
CC[C@@H](C)[C@@H]1NC(=O)[C@@H]2CCCN2C(=O)[C@H](Cc2ccccc2)N(C)C(=O)[C@H](Cc2ccccc2)NC(=O)[C@H](C(C)C)N(C)C(=O)[C@@H]([C@@H](C)CC)OC(=O)[C@H]([C@H](C)CO)N(C)C(=O)[C@H](CC(C)C)NC(=O)[C@H](C(C)C)N(C)C1=O | – | 2.1 | – | 360 | 0.06 | – | 1090 | –
